Screening results: PubChem, several laboratories
Sampled rows, rich in hits. Any-hit rate of the full collection: about 5.4%.
CSC inhib: blocks cancer stem cells. cancer stem cell-like cells viability, luminescence. 300,000 tested, 1.1% active. AID 2717. inhibition, % at 7.5 µM; in the data active means inhibition above about 75%; inconclusive means no clear call, values can overlap the other calls; tested in HMLE shEcad cells
SKKanGAS inh: inhibitors of SKKanGAS S. pyogenes growth in kanamycin (SK-promoter or general growth effect); BacTiter-Glo, 6 h; inhibition, % at 7.5 µM; 300,000 tested, 1.3% active;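 active means mean replicate score, as percent of positive control median, at least 50; inconclusive means mean below 50 but one replicate at or above 50; inactive means mean and every replicate below 50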;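 further: strain carries kanamycin resistance gene driven by streptokinase promoter and grows in 40 µg/ml kanamycin; loss of luminescence reflects streptokinase promoter inhibition or plain growth inhibition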
aSyn UTR inh: MLPCN primary screen, SNCA 5' untranslated region. 300,000 tested, 0.82% active. alpha-synuclein 5'UTR reporter, inhibitor activity. inhibition, % (tested at 7.5 µM); in the data active means inhibition above about 60%; inconclusive means no clear call, values can overlap the other calls;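 further: H4 neuroglioblastoma cells stably carrying SNCA 5'UTR luciferase fusion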
Mdm2 MdmX PPI: inhibitors of human Mdm2/MdmX interaction | SaOS-2 split-luciferase Mdm2/MdmX complementation, luminescence | 330,000 tested, 3% active | inhibition, % at 8 µM;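 active means inhibition of at least 50% at 8 µM in the primary screen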
T cruzi repl: T. cruzi replication inhibition; T. cruzi beta-gal in NIH3T3, luminescence, 90 h; inhibition, % (concentration not given with the values); 300,000 tested, 1.4% active;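 active means mean inhibition across valid replicates above about 55%, limit read from the data; inconclusive means mean below that limit but half or more replicates reach it; inactive means mean below it, under half of replicates reach it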;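 further: signal also drops with host cell toxicity which is not excluded here; higher percent means less beta-gal luminescence so fewer parasites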
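Assay system: NIH/3T3 host cells with β-galactosidase reporter T. cruzi; input: 5,000 host fibroblasts per well; compound: single 50 nL compound addition per well in DMSO; timing: ≥90 h infection period, 3 h prior cell attachment; measured by: GalScreen β-gal luminescence, detergent lysis, 60 min; evaluation: percent inhibition of parasite-derived β-gal signal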
Of the large screens only hits and unclear results are named; the others gave an inactive call; ! = a repeat was not active.

CC(C)(O)CC[C@H](OC(=O)c1ccccc1)[C@](C)(O)[C@H]1CC[C@@]2(O)C3=CC(=O)[C@@H]4C[C@@H](O)[C@H](O)C[C@]4(C)C3CC[C@]12C (some centres not stated)	none
O=C(O)C1Nc2c(O)cc(Cl)c([N+](=O)[O-])c2C2C=CCC12 (configuration not stated)	none
N#Cc1ccccc1NS(=O)(=O)c1cc2c3c(c1)CCN3C(=O)CC2	none
Cc1ccccc1NC(=O)/C=C/c1ccc([N+](=O)[O-])s1	CSC inhib 98 (no result: Mdm2 MdmX PPI)
CC1CCC(NC(=O)CCN2C(=O)C3CC=CCC3C2=O)CC1 (configuration not stated)	none (no result: SKKanGAS inh, aSyn UTR inh, T cruzi repl)
CCC(CO)Oc1cc(NCc2ccc(Cl)cc2)c2ncn(C(C)C)c2c1 (configuration not stated)	none (no result: CSC inhib, SKKanGAS inh, aSyn UTR inh, T cruzi repl)
CN1CCN(CC2(O)CCN(S(=O)(=O)c3ccc(Cl)cc3)CC2)CC1	T cruzi repl 72
O=C(Nc1ccccc1-c1nc2ccccc2[nH]1)c1ccc(S(=O)(=O)N2CCCCC2)cc1	T cruzi repl 58 (no result: CSC inhib, Mdm2 MdmX PPI)
O=C(Nc1ccccc1)C1=C[C@@H](c2csc3ccccc23)C[C@@H](OCc2ccc(CO)cc2)O1	CSC inhib 86
CCCN(CC(=O)Nc1ccccc1C)C(=O)c1ccc(OCc2c(C)noc2C)cc1	none (no result: CSC inhib, SKKanGAS inh, aSyn UTR inh, T cruzi repl)
Cc1ccccc1OCCC(=O)OCC(=O)NNC(=O)c1cccs1	none (no result: CSC inhib, SKKanGAS inh, aSyn UTR inh, T cruzi repl)
CN(C)CCN(C(=O)c1ccc(S(=O)(=O)N(C)c2ccccc2)cc1)c1nc2cc3c(cc2s1)OCO3	T cruzi repl 57
CC(OC(=O)Cc1n[nH]c(=O)c2ccccc12)C(=O)Nc1ccc(Cl)cn1 (configuration not stated)	SKKanGAS inh 68
CN1CCc2c(sc3c2C(=O)NC(c2ccco2)N3)C1 (configuration not stated)	none
CNC(=O)c1c(NC(=O)c2ccc(S(=O)(=O)N3CCCc4ccccc43)cc2)sc2c1CCN(C)C2	CSC inhib 76
OC(COc1ccc2ccccc2c1Br)Cn1cnc(-c2ccccc2)c1 (configuration not stated)	CSC inhib 101, SKKanGAS inh 56
COc1ccc(C(=O)CSc2[nH]c(=O)cc(C(F)(F)F)c2C#N)cc1	SKKanGAS inh 66
CCC(=O)Nc1nc2ccccc2n1Cc1ccc(C)cc1	SKKanGAS inh 94, aSyn UTR inh 77
COc1ccc(N2CCN(c3ncnc4scc(-c5ccc(C)cc5)c34)CC2)cc1	T cruzi repl 58
CCC(=NC)C1=C(O)CC(c2ccccc2)CC1=O (configuration not stated)	none
Cc1[nH][nH]c(=O)c1C(c1c(C)[nH][nH]c1=O)c1cn(Cc2ccc(Cl)c(Cl)c2)c2ccccc12	SKKanGAS inh 69, aSyn UTR inh 90 (no result: Mdm2 MdmX PPI)
N=C1SCC(=O)N1c1ncc(Cc2ccc(F)cc2)s1	SKKanGAS inh 74
CC(C)C(=O)NC(c1cccc([N+](=O)[O-])c1)c1c(O)ccc2ccccc12 (configuration not stated)	none (no result: CSC inhib)
Cc1cccc(NC(=O)C(=O)NNC(=O)c2ccc(C(C)(C)C)cc2)c1	SKKanGAS inh 85
O=[N+]([O-])c1cn(-c2nc(-c3ccco3)cc(C(F)(F)F)n2)cn1	T cruzi repl 65
Cc1ccc(C(=O)c2oc3ccccc3c2NC(=O)c2cc(-c3ccccc3O)n[nH]2)cc1	none
COc1ccc(NC(=O)c2cc(-c3ccc(C)c(C)c3O)n[nH]2)cc1Cl	SKKanGAS inh 57
Cc1cc(C(=O)N/N=C/c2cc(Br)cc([N+](=O)[O-])c2O)c2ccccc2n1	SKKanGAS inh 106
COc1ccc(Nc2nc(NN)nc(Nc3ccc(OC)cc3)n2)cc1	SKKanGAS inh 50 (no result: CSC inhib)
Cc1ccc(NC(=O)c2ccc(OCc3c(C)noc3C)cc2)cc1C	none (no result: SKKanGAS inh, aSyn UTR inh, T cruzi repl)
CCCCCCSc1ccc([C@@H]2[C@@H]3C(=O)N(C)C(=O)[C@@H]3[C@]3(C(=O)OC)CCCCN23)cc1OC	CSC inhib 105
N#Cc1c2ccccc2nc2ccccc12	none
COc1ccc(/C=N/Nc2ncnc(Cl)c2N)cc1OC	none
O/N=C/c1cc(Br)ccc1OCc1ccc(F)cc1	none
Cc1ccc(Nc2nc(N)nc(-c3oc4ccccc4c3C)n2)cc1	aSyn UTR inh 91
COc1ccc(/C=C/c2ccncc2)cc1	T cruzi repl 74
COc1ccccc1N(CC(=O)Nc1cc(S(=O)(=O)N(C)C)ccc1C)S(=O)(=O)c1cccs1	none (no result: SKKanGAS inh, aSyn UTR inh, T cruzi repl)
COc1ccc(C(=O)C2CCCN(Cc3cccn3-c3ccc(Cl)cn3)C2)c(OC)c1 (configuration not stated)	T cruzi repl 79 (no result: CSC inhib)
CC1CCC(NC(=O)c2cc3ccccc3cc2O)CC1 (configuration not stated)	none (no result: CSC inhib, SKKanGAS inh, aSyn UTR inh, T cruzi repl)
Cc1cc(-c2ccccc2)nc(N/N=C/c2ccc(O)cc2O)n1	CSC inhib 96
Cc1occc1C(=O)Nc1ccc(OCc2ccccc2)cc1	CSC inhib 90
CCOc1nc(-c2ccc(Cl)cc2)nc2ccccc12	none
Cc1ccc(S(=O)(=O)N2CCCCC2)cc1NC(=O)Nc1ccc(Cl)cc1Cl	T cruzi repl 55 (no result: SKKanGAS inh)
CCCCOc1cccc(C(=O)Nc2ccc(NC(=O)c3cccs3)cc2)c1	aSyn UTR inh 64 (no result: CSC inhib)
O=C1[C@@H]2[C@H](C(=O)N1Cc1ccco1)[C@H]1C=C[C@@H]2C1	none
Cc1ccc(C(=O)O)cc1-c1ccc(/C=C2\SC(=O)N(CC(=O)Nc3ccccc3)C2=O)o1	SKKanGAS inh inconclusive
COc1ccc(/C=N\n2nnc3ccccc32)cc1	aSyn UTR inh 73
CCOc1cc(/C=C2/SC(=Nc3ccccc3)N(Cc3cccnc3)C2=O)ccc1OCC#N	none
Cc1c(C(=O)NNC(=S)NCc2ccc(Cl)cc2)oc2ccccc12	SKKanGAS inh 82
CCN(CC(=O)Nc1c(F)cccc1F)C(=O)COc1ccc2c(c1)CCC2	none
O=C(Nc1nc2ccccc2n1Cc1ccc(Cl)cc1)c1ccco1	T cruzi repl 76
O=C1C2C3C=CC(C3)C2C(=O)N1/N=C/c1cn(Cc2ccccc2)c2ccccc12 (configuration not stated)	aSyn UTR inh 66
O=C(C1CCCN(Cc2cccc(Cl)c2)C1)N1CCCCC1 (configuration not stated)	T cruzi repl 66
COc1ccc(-n2c(Cc3cccn3C)nnc2SCC(=O)Nc2cccc(Cl)c2)cc1	CSC inhib 117
O=C(CC12CC3CC(CC(C3)C1)C2)NCC(=O)N1CCc2ccccc2C1	none
O=[N+]([O-])CC(c1ccccc1)c1c[nH]c2ccccc12 (configuration not stated)	none
Cc1ccc(OCC(=O)N2CCN(C(=O)Cc3ccccc3)CC2)cc1	none
COc1ccc(F)cc1CN1CCN(c2ncnc3scc(-c4ccccc4)c23)CC1	aSyn UTR inh 98
CCN(CC)C(=S)SCC(=O)Nc1nc(-c2ccccc2)c(-c2ccccc2)o1	SKKanGAS inh 83
Cc1ccc(NC2=C(NC(=O)c3ccccc3)C(=O)c3ccccc3C2=O)cc1Cl	SKKanGAS inh 73.7
